Results reported in ChEMBL document CHEMBL1629557, “Development of intergenotypic chimeric replicons to determine the broad-spectrum antiviral activities of hepatitis C virus polymerase inhibitors” (Antimicrob Agents Chemother, 2008).

How the values were obtained:
[1] = test system: Hepatitis C virus; assay: Ratio of EC50 for wild-type Hepatitis C virus isolate Con1 to EC50 for Hepatitis C virus isolate Con1 transfected with NS5B polymerase of HCV genotype 3a in human Huh7.5 cells by hRLuc reporter gene assay; assay type: functional, Hepacivirus hominis, Huh-7
Procedure, shortened: (§1)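 Stable Huh7.5 replicon cell lines, kept in medium with 250 μg/ml G418, seeded at 2e4/well and settled 30 min. Compounds were added in half-log serial dilutions with solvent (compound-free) controls for 3 days at 37°C, then hRLuc activity was read. Fold change is EC50 relative to wild-type Con-1.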

[2] = test system: Hepatitis C virus; assay: Ratio of EC50 for wild-type Hepatitis C virus isolate Con1 to EC50 for Hepatitis C virus isolate Con1 with NS5B polymerase L419I mutant in human Huh7.5 cells by hRLuc reporter gene assay; assay type: functional, Hepacivirus hominis, Huh-7
Procedure, shortened: (§2)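 Transient assay: Huh7.5 cells electroporated with 10 μg in vitro replicon transcript at 220 V, seeded at 6 × 10^4 cells/well, and given 4 h recovery. Half-log serial compound dilutions with solvent controls were then added for 3 days at 37°C, and hRLuc luciferase was read. EC50 was taken as 50% of compound-free signal by nonlinear regression, as mean ± SD of 2–3 independent experiments. Fold change is relative to wild-type Con-1.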

[3] = test system: Hepatitis C virus; assay: Antiviral activity against Hepatitis C virus isolate Con1 transfected with NS5B polymerase of HCV genotype 5a infected in human Huh7.5 cells assessed as decrease in viral RNA replication after 3 days by hRLuc reporter gene assay; assay type: functional, organism-based, Hepacivirus hominis; conditions: Con1, Huh-7, 72 h; procedure, shortened: as §1
[4] = test system: Hepatitis C virus; assay: Antiviral activity against Hepatitis C virus isolate Con1 transfected with NS5B polymerase of HCV genotype 2b in human Huh7.5 cells assessed as decrease in viral RNA replication after 3 days by hRLuc reporter gene assay; assay type: functional, organism-based, Hepacivirus hominis; conditions: Con1, Huh-7, 72 h; procedure, shortened: as §1
[5] = test system: Hepatitis C virus; assay: Antiviral activity against Hepatitis C virus genotype 2a JFH1 infected in human Huh7.5 cells assessed as decrease in viral RNA replication after 3 days by hRLuc reporter gene assay; assay type: functional, organism-based, Hepacivirus hominis; conditions: JFH-1, Huh-7, 72 h; procedure, shortened: as §1
[6] = test system: Hepatitis C virus; assay: Ratio of EC50 for wild-type Hepatitis C virus isolate Con1 to EC50 for Hepatitis C virus isolate Con1 transfected with NS5B polymerase of HCV genotype 5a in human Huh7.5 cells by hRLuc reporter gene assay; assay type: functional, Hepacivirus hominis, Huh-7; procedure, shortened: as §1
[7] = test system: Hepatitis C virus; assay: Ratio of EC50 for wild-type Hepatitis C virus isolate Con1 to EC50 for Hepatitis C virus genotype 1a H77 in human Huh7.5 cells by hRLuc reporter gene assay; assay type: functional, Hepacivirus hominis, Huh-7; procedure, shortened: as §1
[8] = test system: Hepatitis C virus; assay: Antiviral activity against Hepatitis C virus isolate Con1 transfected with NS5B polymerase of HCV genotype 4a infected in human Huh7.5 cells assessed as decrease in viral RNA replication after 3 days by hRLuc reporter gene assay; assay type: functional, organism-based, Hepacivirus hominis; conditions: Con1, Huh-7, 72 h; procedure, shortened: as §1
[9] = test system: Hepatitis C virus; assay: Antiviral activity against Hepatitis C virus isolate Con1 infected in human Huh7.5 cells assessed as decrease in viral RNA replication after 3 days by hRLuc reporter gene assay; assay type: functional, organism-based, Hepacivirus hominis; conditions: Con1, Huh-7, 72 h; procedure, shortened: as §1
[10] = test system: Hepatitis C virus; assay: Antiviral activity against Hepatitis C virus isolate Con1 transfected with NS5B polymerase of HCV genotype 3a infected in human Huh7.5 cells assessed as decrease in viral RNA replication after 3 days by hRLuc reporter gene assay; assay type: functional, organism-based, Hepacivirus hominis; conditions: Con1, Huh-7, 72 h; procedure, shortened: as §1
[11] = test system: Hepatitis C virus; assay: Ratio of EC50 for wild-type Hepatitis C virus isolate Con1 to EC50 for Hepatitis C virus isolate Con1 transfected with NS5B polymerase of HCV genotype 4a in human Huh7.5 cells by hRLuc reporter gene assay; assay type: functional, Hepacivirus hominis, Huh-7; procedure, shortened: as §1
[12] = test system: Hepatitis C virus; assay: Ratio of EC50 for wild-type Hepatitis C virus isolate Con1 to EC50 for Hepatitis C virus isolate Con1 transfected with NS5B polymerase of HCV genotype 2b in human Huh7.5 cells by hRLuc reporter gene assay; assay type: functional, Hepacivirus hominis, Huh-7; procedure, shortened: as §1
[13] = test system: Hepatitis C virus; assay: Ratio of EC50 for wild-type Hepatitis C virus isolate Con1 to EC50 for Hepatitis C virus isolate Con1 with NS5B polymerase I482L mutant in human Huh7.5 cells by hRLuc reporter gene assay; assay type: functional, Hepacivirus hominis, Huh-7; procedure, shortened: as §2
[14] = test system: Hepatitis C virus; assay: Antiviral activity against Hepatitis C virus genotype 1a H77 infected in human Huh7.5 cells assessed as decrease in viral RNA replication after 3 days by hRLuc reporter gene assay; assay type: functional, organism-based, Hepacivirus hominis; conditions: genotype 1a H77, Huh-7, 72 h; procedure, shortened: as §1
[15] = test system: Hepatitis C virus; assay: Ratio of EC50 for wild-type Hepatitis C virus isolate Con1 to EC50 for Hepatitis C virus genotype 2a JFH1 in human Huh7.5 cells by hRLuc reporter gene assay; assay type: functional, Hepacivirus hominis, Huh-7; procedure, shortened: as §1
[16] = test system: Hepatitis C virus; assay: Ratio of EC50 for wild-type Hepatitis C virus isolate Con1 to EC50 for Hepatitis C virus isolate Con1 with NS5B polymerase L419I and I482L mutant in human Huh7.5 cells by hRLuc reporter gene assay; assay type: functional, Hepacivirus hominis, Huh-7; procedure, shortened: as §2

## CNC(=O)c1c(-c2ccc(F)cc2)oc2cc(N(CCO)S(C)(=O)=O)c(C3CC3)cc12 [NESBUVIR]
[1]
  fold change (FC): 1
[2]
  fold change (FC): 2
[3]
  EC50: 0.0032 µM
[4]
  EC50: 0.055 µM
[5]
  EC50: 0.13 µM
[6]
  fold change (FC): 0.1
[7]
  fold change (FC): 1
[8]
  EC50: 0.069 µM
[9]
  EC50: 0.042 µM
[10]
  EC50: 0.051 µM
[11]
  fold change (FC): 2
[12]
  fold change (FC): 1
[13]
  fold change (FC): 1
[14]
  EC50: 0.038 µM
[15]
  fold change (FC): 3
[16]
  fold change (FC): 3

## CC(C)C#Cc1cc(N(C(=O)[C@H]2CC[C@H](C)CC2)C(C)C)c(C(=O)O)s1
[1]
  fold change (FC): >1280
[2]
  fold change (FC): 326
[3]
  EC50: 0.2 µM
[4]
  EC50: > 32 µM
[5]
  EC50: 6.1 µM
[6]
  fold change (FC): 8
[7]
  fold change (FC): 1
[8]
  EC50: 2.2 µM
[9]
  EC50: 0.025 µM
[10]
  EC50: > 32 µM
[11]
  fold change (FC): 88
[12]
  fold change (FC): >1280
[13]
  fold change (FC): 201
[14]
  EC50: 0.02 µM
[15]
  fold change (FC): 244
[16]
  fold change (FC): 2238

## COc1ccc2c(O[C@@H]3C[C@H]4C(=O)N[C@@]5(C(=O)O)C[C@@H]5/C=C\CCCCC[C@H](NC(=O)OC(C)(C)C)C(=O)N4C3)cc(-c3ccccn3)nc2c1 [listing 1 of 2 here]
[1]
  fold change (FC): 3
[6]
  fold change (FC): 3
[7]
  fold change (FC): 3
[11]
  fold change (FC): 8
[12]
  fold change (FC): 4
[15]
  fold change (FC): 112

## COc1ccc2c(O[C@@H]3C[C@H]4C(=O)N[C@@]5(C(=O)O)C[C@@H]5/C=C\CCCCC[C@H](NC(=O)OC(C)(C)C)C(=O)N4C3)cc(-c3ccccn3)nc2c1 [listing 2 of 2 here]
[3]
  EC50: 0.023 µM
[4]
  EC50: 0.026 µM
[5]
  EC50: 0.74 µM
[8]
  EC50: 0.053 µM
[9]
  EC50: 0.0066 µM
[10]
  EC50: 0.022 µM
[14]
  EC50: 0.02 µM

## C[C@@]1(O)[C@H](O)[C@@H](CO)O[C@H]1n1ccc(N)nc1=O
[1]
  fold change (FC): 0.2
[2]
  fold change (FC): 1
[6]
  fold change (FC): 0.5
[7]
  fold change (FC): 1
[11]
  fold change (FC): 2
[12]
  fold change (FC): 0.4
[13]
  fold change (FC): 1
[15]
  fold change (FC): 1
[16]
  fold change (FC): 2

## O=C(O)c1ccc2c(c1)nc(-c1ccc(OCc3cc(C(=O)N4CCC(O)CC4)ccc3-c3ccc(Cl)cc3)cc1F)n2C1CCCCC1
[1]
  fold change (FC): 0.2
[2]
  fold change (FC): 4
[3]
  EC50: 0.16 µM
[4]
  EC50: 30 µM
[5]
  EC50: 6.9 µM
[6]
  fold change (FC): 0.2
[7]
  fold change (FC): 1
[8]
  EC50: 1.5 µM
[9]
  EC50: 0.9 µM
[10]
  EC50: 0.21 µM
[11]
  fold change (FC): 2
[12]
  fold change (FC): 33
[13]
  fold change (FC): 3
[14]
  EC50: 0.49 µM
[15]
  fold change (FC): 8
[16]
  fold change (FC): 8

## NC(=O)COc1ccc2c(c1)S(=O)(=O)N=C(c1c(O)c3ccccc3n(NC3CCC3)c1=O)N2
[1]
  fold change (FC): >970
[2]
  fold change (FC): 0.2
[3]
  EC50: 5 µM
[4]
  EC50: > 32 µM
[5]
  EC50: > 32 µM
[6]
  fold change (FC): 152
[7]
  fold change (FC): 4
[8]
  EC50: 25 µM
[9]
  EC50: 0.033 µM
[10]
  EC50: > 32 µM
[11]
  fold change (FC): 758
[12]
  fold change (FC): >970
[13]
  fold change (FC): 0.5
[14]
  EC50: 0.14 µM
[15]
  fold change (FC): >970
[16]
  fold change (FC): 0.2
